Assay results: ChEMBL document CHEMBL5154713, “Illuminating a Dark Kinase: Structure-Guided Design, Synthesis, and Evaluation of a Potent Nek1 Inhibitor and Its Effects on the Embryonic Zebrafish Pronephros” (J Med Chem, 2022)

Assays:
[1] = biological target: T1, Serine/threonine-protein kinase Nek1 (Homo sapiens) (UniProt Q96PY6); experiment: Inhibition of human recombinant NEK1 (1 to 505 residues) assessed as residual activity at 1 uM using RLGRDKYKTLRQIRQ as substrate incubated for 40 mins in presence of [gamma-33P]-ATP by radiometric scintillation counting assay relative to control
T1 sequence (whole entry): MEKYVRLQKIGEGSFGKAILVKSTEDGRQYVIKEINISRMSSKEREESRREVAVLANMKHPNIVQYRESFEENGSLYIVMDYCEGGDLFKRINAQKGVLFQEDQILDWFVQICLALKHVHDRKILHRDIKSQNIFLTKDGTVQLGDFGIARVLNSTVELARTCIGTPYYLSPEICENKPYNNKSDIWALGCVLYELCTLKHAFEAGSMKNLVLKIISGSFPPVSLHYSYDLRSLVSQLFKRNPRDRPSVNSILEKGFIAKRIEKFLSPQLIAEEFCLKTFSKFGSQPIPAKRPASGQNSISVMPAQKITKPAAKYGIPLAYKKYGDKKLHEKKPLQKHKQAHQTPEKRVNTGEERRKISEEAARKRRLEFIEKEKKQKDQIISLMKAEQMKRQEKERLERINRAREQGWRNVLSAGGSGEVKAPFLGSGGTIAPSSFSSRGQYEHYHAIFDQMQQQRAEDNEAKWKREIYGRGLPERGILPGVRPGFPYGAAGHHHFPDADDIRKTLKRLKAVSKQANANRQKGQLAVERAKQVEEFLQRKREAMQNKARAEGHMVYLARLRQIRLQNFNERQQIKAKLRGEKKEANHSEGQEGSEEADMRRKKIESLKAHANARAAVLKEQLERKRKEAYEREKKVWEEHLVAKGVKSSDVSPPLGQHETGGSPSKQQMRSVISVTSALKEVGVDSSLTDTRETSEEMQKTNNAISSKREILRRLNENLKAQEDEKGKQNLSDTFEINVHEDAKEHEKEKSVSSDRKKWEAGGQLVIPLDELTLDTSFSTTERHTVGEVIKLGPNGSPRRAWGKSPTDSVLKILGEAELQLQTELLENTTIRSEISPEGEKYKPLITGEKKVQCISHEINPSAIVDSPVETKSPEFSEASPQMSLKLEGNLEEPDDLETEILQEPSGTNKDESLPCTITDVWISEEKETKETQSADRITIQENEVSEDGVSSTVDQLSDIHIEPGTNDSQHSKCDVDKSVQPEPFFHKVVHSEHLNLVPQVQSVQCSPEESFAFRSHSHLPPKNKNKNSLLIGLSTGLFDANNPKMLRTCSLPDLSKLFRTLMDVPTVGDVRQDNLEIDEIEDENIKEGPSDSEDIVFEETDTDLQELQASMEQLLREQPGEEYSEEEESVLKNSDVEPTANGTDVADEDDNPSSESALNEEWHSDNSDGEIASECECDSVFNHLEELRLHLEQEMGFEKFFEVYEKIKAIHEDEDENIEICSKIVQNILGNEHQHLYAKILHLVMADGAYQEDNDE
Summary of the method: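 Eurofins KinaseProfiler radiometric panel, compound at 1 μM, ATP at 10 μM or within 15 μM of apparent Km. For Nek1 (1−505): 8 mM MOPS pH 7.0, 0.2 mM EDTA, 250 μM peptide, 10 mM Mg acetate, [γ-33P]-ATP, 40 min at room temperature. Stopped with 0.5% phosphoric acid, filtermat spotting, scintillation counting. Mean of two independent experiments.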

[2] = biological target: T2, Serine/threonine-protein kinase Nek1 (Homo sapiens, UniProt Q96PY6); experiment: Inhibition of human recombinant NEK1 (1 to 505 residues) using ULight-p70 S6K peptide as substrate incubated for 30 mins by LANCE Ultra TR-FRET assay
T2 sequence (Q96PY6 whole entry): T1 sequence (whole entry)
Summary of the method: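 Recombinant human Nek1 (1−505, 0.02 nM) in 50 mM HEPES pH 7.5, 1 mM EGTA, 10 mM MgCl2, 0.2 mM DTT, 0.01% Tween20, with 50 nM ULight-p70 S6K peptide and 60 μM ATP, 30 min at 22 °C. Stopped with EDTA plus Eu anti-phospho antibody, 1 h signal development. Ten half-log concentrations from 30 μM (10 μM for some) to 1 nM. Mean of two experiments.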

[3] = biological target: T2, Serine/threonine-protein kinase Nek1; experiment: Inhibition of human recombinant NEK1 (1 to 505 residues) using RLGRDKYKTLRQIRQ as substrate incubated for 40 mins in presence of [gamma-33P]-ATP by radiometric scintillation counting assay
Summary of the method: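 Eurofins IC50Profiler radiometric assay on recombinant human Nek1 (1−505), ATP at 10 μM or 90 μM (near Km). Nine concentrations at half-log steps from 10 μM to 1 nM, with vehicle controls. IC50 and 95% CI obtained by four-parameter nonlinear regression. Mean of two independent experiments.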

| SMILES | Activity [1] | IC50 [2] | IC50 [3] |
| --- | --- | --- | --- |
| O=S(=O)(N[C@H](CO)Cc1ccccc1)c1ccc(-c2ccnc3[nH]ccc23)cc1 | 19% | 1.9 µM | – |
| CC(C)(C)OC(=O)NCCNS(=O)(=O)c1ccc(-c2ccnc3[nH]ccc23)cc1 | 49% | – | – |
| O=S(=O)(NCCN1CCOCC1)c1ccc(-c2ccnc3[nH]ccc23)cc1 | 51% | 27 µM | – |
| O=S(=O)(N[C@H](CO)Cc1ccc(O)cc1)c1ccc(-c2ccnc3[nH]ccc23)cc1 | 33% | 2 µM | – |
| O=S(=O)(N[C@@H](CO)Cc1ccc(O)cc1)c1ccc(-c2ccnc3[nH]ccc23)cc1 | 25% | 1.6 µM | – |
| O=C(O)[C@H](Cc1ccccc1)NS(=O)(=O)c1ccc(-c2ccnc3[nH]ccc23)cc1 | 94% | – | – |
| O=S(=O)(N[C@H](CO)Cc1c[nH]c2ccccc12)c1ccc(-c2ccnc3[nH]ccc23)cc1 | 19% | 0.99 µM | – |
| O=C(NCCO)c1ccc(-c2ccnc3[nH]ccc23)cc1 | 89% | 29 µM | – |
| O=S(=O)(N[C@@H](CO)Cc1ccccc1)c1ccc(-c2ccnc3[nH]ccc23)cc1 | 16% | 1.3 µM | – |
| O=S(=O)(NCCN1CCCCC1)c1ccc(-c2ccnc3[nH]ccc23)cc1 | 37% | 6.6 µM | – |
| CN1CCN(S(=O)(=O)c2ccc(-c3ccnc4[nH]ccc34)cc2)CC1 | 45% | > 10 µM | – |

Other lines, results leading:

| Activity [1] | IC50 [2] | IC50 [3] | SMILES |
| --- | --- | --- | --- |
| 32% | 5.8 µM | – | CC(C)(O)CNS(=O)(=O)c1ccc(-c2ccnc3[nH]ccc23)cc1 |
| 44% | > 30 µM | – | COCCNS(=O)(=O)c1ccc(-c2ccnc3[nH]ccc23)cc1 |
| 46% | 2.7 µM | – | CN(CCO)S(=O)(=O)c1ccc(-c2ccnc3[nH]ccc23)cc1 |
| 37% | 7.1 µM | 4.3 µM | CN(C)CCNS(=O)(=O)c1ccc(-c2ccnc3[nH]ccc23)cc1 |
| 68% | 10 µM | – | CCN(CC)CCNS(=O)(=O)c1ccc(-c2ccnc3[nH]ccc23)cc1 |
| 12% | 3.2 µM | 2 µM | O=S(=O)(NCCO)c1ccc(-c2ccnc3[nH]ccc23)cc1 |
| 49% | 8.8 µM | – | CC(=O)OCCNS(=O)(=O)c1ccc(-c2ccnc3[nH]ccc23)cc1 |
